From ChEMBL document CHEMBL4689842, “EUbOPEN Chemogenomics Library wave 1” (2021)
Values joined by “and” are separate entries in the source; they are usually repeats but may differ in a detail not shown here. Equal values may be shown once.

Tested on: U2OS
Assay: Multiplex assay against U2OS
Type: toxicity, cell-based
Conditions: human
In short: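 Hoechst33342, BioTracker Green Microtubule Cytoskeleton Dye, MitoTracker Red and Annexin V Alexa Fluor 680 were added to live cells at seeding, and imaging on a CQ1 microscope at 37°C and 5% CO2 followed compound addition. Gating by CellPathfinder machine learning separated cells into Hoechst high-intensity objects or normal cells, then normal cells into healthy, pyknosed or fragmented nuclei, then pyknosed cells into mitotic or apoptotic. Per cents of healthy-nucleus cells are reported for the tubulin, mitochondrial-mass and membrane-permeability phenotypes.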

[1] = 12 h, 10 µM, compound concentration 10 uM, replicate 1
[2] = 12 h, 10 µM, compound concentration 10 uM, replicate 2
[3] = 24 h, 10 µM, compound concentration 10 uM, replicate 1
[4] = 24 h, 10 µM, compound concentration 10 uM, replicate 2
[5] = 12 h, 1 µM, compound concentration 1 uM, replicate 1
[6] = 12 h, 1 µM, compound concentration 1 uM, replicate 2
[7] = 24 h, 1 µM, compound concentration 1 uM, replicate 1
[8] = 24 h, 1 µM, compound concentration 1 uM, replicate 2
[9] = 48 h, 1 µM, compound concentration 1 uM, replicate 1
[10] = 48 h, 1 µM, compound concentration 1 uM, replicate 2
[11] = 48 h, 10 µM, compound concentration 10 uM, replicate 1
[12] = 48 h, 10 µM, compound concentration 10 uM, replicate 2

## Cc1cc(NC(=O)c2cccc(S(F)(F)(F)(F)F)c2)cc(-n2ccn3nc(-c4cccnc4)cc23)c1 [BAY-309]
[1]
  Population Apoptotic (%): 25% and 23%
  Population Fragmented Nuclei (%): 4%
  Population Healthy Nuclei (%): 87% and 78%
  Population Hoechst High Intensity Objects (%): 0% and 3%
  Population Membrane Permeable-Phenotype (%): 46% and 55%
  Population Mitochondria Different-Phenotype (%): 30% and 60%
  Population Mitotic Cells (%): 75% and 76%
  Population Normal (%): 99% and 96%
  Population Pyknosed Nuclei (%): 7% and 16%
  Population Tubulin-Different-Phenotype (%): 67%
  Total Cell Count: 108 and 233
[2]
  Population Apoptotic (%): 37% and 56%
  Population Fragmented Nuclei (%): 8% and 9%
  Population Healthy Nuclei (%): 82% and 67%
  Population Hoechst High Intensity Objects (%): 9% and 5%
  Population Membrane Permeable-Phenotype (%): 53% and 49%
  Population Mitotic Cells (%): 62% and 43%
  Population Normal (%): 90% and 94%
  Population Pyknosed Nuclei (%): 9% and 22%
  Population Tubulin-Different-Phenotype (%): 61% and 100%
  Total Cell Count: 185
[3]
  Population Apoptotic (%): 50% and 61%
  Population Fragmented Nuclei (%): 8% and 6%
  Population Healthy Nuclei (%): 85% and 70%
  Population Hoechst High Intensity Objects (%): 5% and 3%
  Population Membrane Permeable-Phenotype (%): 42% and 56%
  Population Mitotic Cells (%): 50% and 38%
  Population Normal (%): 95% and 96%
  Population Tubulin-Different-Phenotype (%): 53%
  Total Cell Count: 140 and 230
[4]
  Population Apoptotic (%): 95% and 37%
  Population Fragmented Nuclei (%): 15% and 7%
  Population Healthy Nuclei (%): 60% and 84%
  Population Hoechst High Intensity Objects (%): 9% and 6%
  Population Membrane Permeable-Phenotype (%): 74% and 40%
  Population Mitochondria Different-Phenotype (%): 83% and 30%
  Population Normal (%): 90% and 93%
  Population Tubulin-Different-Phenotype (%): 100% and 40%
  Total Cell Count: 108 and 215

## CCc1nn(CCCN2CCN(c3cccc(Cl)c3)CC2)c(=O)n1CCOc1ccccc1.Cl [NEFAZODONE HYDROCHLORIDE]
[5]
  Population Apoptotic (%): 42%
  Population Fragmented Nuclei (%): 11%
  Population Healthy Nuclei (%): 67%
  Population Hoechst High Intensity Objects (%): 9%
  Population Membrane Permeable-Phenotype (%): 1%
  Population Mitochondria Different-Phenotype (%): 27%
  Population Mitotic Cells (%): 57%
  Population Normal (%): 90%
  Population Pyknosed Nuclei (%): 20%
  Population Tubulin-Different-Phenotype (%): 28%
[6]
  Population Apoptotic (%): 0%
  Population Fragmented Nuclei (%): 8%
  Population Healthy Nuclei (%): 89%
  Population Hoechst High Intensity Objects (%): 6%
  Population Membrane Permeable-Phenotype (%): 3%
  Population Mitochondria Different-Phenotype (%): 9%
  Population Mitotic Cells (%): 100%
  Population Normal (%): 93%
  Population Pyknosed Nuclei (%): 1%
  Population Tubulin-Different-Phenotype (%): 29%
  Total Cell Count: 68
[1]
  Population Apoptotic (%): 71%
  Population Fragmented Nuclei (%): 13%
  Population Healthy Nuclei (%): 55%
  Population Hoechst High Intensity Objects (%): 5%
  Population Membrane Permeable-Phenotype (%): 56%
  Population Mitochondria Different-Phenotype (%): 100%
  Population Mitotic Cells (%): 28%
  Population Normal (%): 94%
  Population Pyknosed Nuclei (%): 31%
  Population Tubulin-Different-Phenotype (%): 100%
  Total Cell Count: 150
[2]
  Population Apoptotic (%): 69%
  Population Fragmented Nuclei (%): 9%
  Population Healthy Nuclei (%): 69%
  Population Hoechst High Intensity Objects (%): 3%
  Population Membrane Permeable-Phenotype (%): 60%
  Population Mitochondria Different-Phenotype (%): 97%
  Population Mitotic Cells (%): 30%
  Population Normal (%): 96%
  Population Pyknosed Nuclei (%): 20%
  Population Tubulin-Different-Phenotype (%): 97%
  Total Cell Count: 61
[7]
  Population Apoptotic (%): 32%
  Population Fragmented Nuclei (%): 10%
  Population Healthy Nuclei (%): 73%
  Population Hoechst High Intensity Objects (%): 6%
  Population Membrane Permeable-Phenotype (%): 3%
  Population Mitochondria Different-Phenotype (%): 21%
  Population Mitotic Cells (%): 68%
  Population Normal (%): 93%
  Population Pyknosed Nuclei (%): 15%
  Population Tubulin-Different-Phenotype (%): 22%
[8]
  Population Apoptotic (%): 50%
  Population Fragmented Nuclei (%): 8%
  Population Healthy Nuclei (%): 85%
  Population Hoechst High Intensity Objects (%): 2%
  Population Membrane Permeable-Phenotype (%): 1%
  Population Mitochondria Different-Phenotype (%): 15%
  Population Mitotic Cells (%): 50%
  Population Normal (%): 97%
  Population Pyknosed Nuclei (%): 5%
  Population Tubulin-Different-Phenotype (%): 33%
  Total Cell Count: 71
[3]
  Population Apoptotic (%): 82%
  Population Fragmented Nuclei (%): 17%
  Population Healthy Nuclei (%): 49%
  Population Hoechst High Intensity Objects (%): 7%
  Population Membrane Permeable-Phenotype (%): 72%
  Population Mitochondria Different-Phenotype (%): 98%
  Population Mitotic Cells (%): 17%
  Population Normal (%): 92%
  Population Pyknosed Nuclei (%): 33%
  Population Tubulin-Different-Phenotype (%): 100%
  Total Cell Count: 172
[4]
  Population Apoptotic (%): 80%
  Population Fragmented Nuclei (%): 22%
  Population Healthy Nuclei (%): 56%
  Population Hoechst High Intensity Objects (%): 1%
  Population Membrane Permeable-Phenotype (%): 80%
  Population Mitochondria Different-Phenotype (%): 100%
  Population Mitotic Cells (%): 20%
  Population Normal (%): 98%
  Population Pyknosed Nuclei (%): 20%
  Total Cell Count: 72
[9]
  Population Apoptotic (%): 46%
  Population Fragmented Nuclei (%): 9%
  Population Healthy Nuclei (%): 73%
  Population Hoechst High Intensity Objects (%): 5%
  Population Membrane Permeable-Phenotype (%): 3%
  Population Mitochondria Different-Phenotype (%): 15%
  Population Mitotic Cells (%): 53%
  Population Normal (%): 94%
  Population Pyknosed Nuclei (%): 16%
  Population Tubulin-Different-Phenotype (%): 14%
[10]
  Population Apoptotic (%): 16%
  Population Fragmented Nuclei (%): 5%
  Population Healthy Nuclei (%): 88%
  Population Hoechst High Intensity Objects (%): 1%
  Population Membrane Permeable-Phenotype (%): 2%
  Population Mitochondria Different-Phenotype (%): 18%
  Population Mitotic Cells (%): 83%
  Population Normal (%): 98%
  Population Pyknosed Nuclei (%): 5%
  Population Tubulin-Different-Phenotype (%): 46%
  Total Cell Count: 67
[11]
  Population Apoptotic (%): 82%
  Population Fragmented Nuclei (%): 24%
  Population Healthy Nuclei (%): 41%
  Population Membrane Permeable-Phenotype (%): 83%
  Population Mitochondria Different-Phenotype (%): 97%
  Population Mitotic Cells (%): 17%
  Population Pyknosed Nuclei (%): 34%
  Total Cell Count: 246
[12]
  Population Apoptotic (%): 66%
  Population Fragmented Nuclei (%): 14%
  Population Healthy Nuclei (%): 43%
  Population Hoechst High Intensity Objects (%): 8%
  Population Membrane Permeable-Phenotype (%): 85%
  Population Mitochondria Different-Phenotype (%): 100%
  Population Mitotic Cells (%): 33%
  Population Normal (%): 91%
  Population Pyknosed Nuclei (%): 42%
  Population Tubulin-Different-Phenotype (%): 100%
  Total Cell Count: 110
